In PMC6880868 (Cancer cell, 2019):

Tests used:
[1] = molecular target: T1, STAT3 (Homo sapiens, UniProt P40763); assay: Pharmacodynamics: STAT3 protein in xenograft tumors; assay type: in vivo, NOD/SCID mice bearing human xenograft tumors
Target sequence in this assay (P40763 whole entry): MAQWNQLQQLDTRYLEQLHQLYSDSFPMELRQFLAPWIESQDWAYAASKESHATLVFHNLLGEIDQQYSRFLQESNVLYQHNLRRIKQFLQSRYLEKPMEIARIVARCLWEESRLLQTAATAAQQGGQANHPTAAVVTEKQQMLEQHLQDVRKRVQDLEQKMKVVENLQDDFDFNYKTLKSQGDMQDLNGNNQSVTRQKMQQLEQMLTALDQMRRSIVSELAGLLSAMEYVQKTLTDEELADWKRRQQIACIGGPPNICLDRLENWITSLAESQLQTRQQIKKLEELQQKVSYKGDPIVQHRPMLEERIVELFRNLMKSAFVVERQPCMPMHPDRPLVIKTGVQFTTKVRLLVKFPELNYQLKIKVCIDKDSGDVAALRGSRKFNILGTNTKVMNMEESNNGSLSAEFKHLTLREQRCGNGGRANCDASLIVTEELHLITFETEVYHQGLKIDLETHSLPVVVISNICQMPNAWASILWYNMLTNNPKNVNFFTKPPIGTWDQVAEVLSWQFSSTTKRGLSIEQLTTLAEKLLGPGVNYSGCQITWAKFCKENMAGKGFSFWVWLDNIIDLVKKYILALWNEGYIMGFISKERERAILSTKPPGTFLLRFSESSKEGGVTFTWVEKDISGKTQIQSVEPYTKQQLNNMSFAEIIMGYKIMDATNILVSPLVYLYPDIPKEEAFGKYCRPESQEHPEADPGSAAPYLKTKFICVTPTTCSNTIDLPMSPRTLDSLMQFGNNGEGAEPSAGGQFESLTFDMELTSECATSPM

[2] = system: STAT3 target genes; assay: qRT-PCR of STAT3 target genes in MOLM-16 tumors; assay type: in vivo, SCID mice; conditions: single dose 25 mg/kg i.v.
Method in brief: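 SCID mice with MOLM-16 tumours received vehicle or test compound i.v. Total RNA was isolated from tumour lysates and STAT3 target genes were quantified by qRT-PCR.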

[3] = system: SU-DHL-1 and SUP-M2 cells; assay: Annexin V apoptosis assay; assay type: cell-based, human; conditions: 48 hr
Method in brief: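 Cells collected at the end of treatment, washed in cold PBS, stained with an Annexin V-FLUOS kit per the maker's protocol, and analysed by flow cytometry.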

[4] = system: SUP-M2 tumor; assay: SUP-M2 xenograft efficacy; assay type: in vivo, mice
Method in brief: (§1)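 NOD/SCID female mice were injected subcutaneously in 5 mg/ml Matrigel with MOLM-16 (3 × 10^6), SU-DHL-1 (1 × 10^7) or SUP-M2 (1 × 10^7) cells. At about 150 mm3, mice were size-matched and randomised. Test compound or vehicle (10% PEG400 + 90% PBS) was given on the indicated schedules. Tumours were measured 2–3 times weekly, with volume = length×width²/2. TGI was calculated from group medians.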

[5] = system: SU-DHL-1 xenograft; assay: SU-DHL-1 xenograft efficacy; assay type: in vivo, mice
Method in brief: as §1

[6] = system: leukemia and lymphoma cell lines; assay: 4-day CellTiter Glo cell viability assay, leukemia and lymphoma cell line panel; assay type: cell-based, human
[7] = system: SU-DHL-1; assay: RNA-seq analysis, SU-DHL-1; assay type: cell-based, human; conditions: SU-DHL-1, 24 hr
[8] = system: c-Myc; STAT3 Y705 phosphorylation; assay: Immunoblotting of c-Myc and pSTAT3; assay type: cell-based, human; conditions: 0.5 μM, 24 hr
Method in brief: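 Treated cells were lysed in cell lysis buffer, resolved by SDS-PAGE, transferred to PVDF and probed by immunoblotting.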

[9] = system: ~5500 proteins quantified in each cell line; assay: Multiplexed quantitative proteomics in cell lines; assay type: cell-based, human; conditions: 10 μM, 2.5 hr, three cell lines, p≤0.05
Method in brief: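 Cells were exposed to test compound, then analysed by multiplexed quantitative proteomics. Significance was assessed by Student's t-test.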

[10] = system: STAT proteins in MOLM-16 and SU-DHL-1 tumors; assay: Multiplexed quantitative proteomics in xenograft tumors; assay type: in vivo, mice; conditions: 25 mg/kg i.v., 6 hr
[11] = system: IKZF1, IKZF3, CK1α, GSPT1; assay: Immunoblotting of CRBN neo-substrates; assay type: cell-based, human; conditions: 24 hr; SD-36 0.5 μM, lenalidomide 1 μM
[12] = system: transcriptional activities of STAT1 or STAT5A/B; assay: STAT1 and STAT5 dependent reporter cell lines; assay type: cell-based; conditions: STAT-dependent reporter cell lines
Method in brief: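 Reporter cells (1000–2000) were seeded in duplicate plates, one for luciferase and one for CellTiter-Glo viability. Test compound was added 4–6 hr later, and cells were cultured 24 or 48 hr. Firefly and Renilla luciferase were read, and signals were normalised to cell number from the viability plate.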

[13] = molecular target: STAT3 protein (Mus musculus, UniProt P42227); assay: STAT3 degradation in murine cells; assay type: cell-based
Sequence of STAT3 protein (P42227 whole entry): as the sequence (P40763 whole entry) above, with E760D counted along it

[14] = molecular target: DNA binding activity of STAT3 (Homo sapiens, UniProt P40763); assay: STAT3 DNA binding activity assay on nuclear extracts; assay type: cell-based; conditions: 1 μM, 8 hr, MOLM-16 and SU-DHL-1
Sequence of DNA binding activity of STAT3 (P40763 whole entry): as the sequence (P40763 whole entry) above
Method in brief: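 Nuclear extraction: cells were swelled 15 min on ice in hypotonic HEPES pH 7.9/10 mM KCl buffer with DTT and phosphatase/protease inhibitors. NP-40 was added (0.5% final), and nuclei were extracted 15 min at 4°C in 0.4 M NaCl HEPES buffer, then cleared at 5,000 × g. ELISA: 5 μg extract was bound 1 hr at room temperature in TransAM STAT ELISA wells. Wells then received STAT antibody (1:1000, 1 hr), HRP secondary (1 hr) and colour development.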

[15] = system: mitochondrial STAT3; complex I and II; assay: Mitochondrial STAT3 and OXPHOS complex I/II enzyme activity; assay type: cell-based; conditions: 24 hours
[16] = Toxicity in immune competent mice; assay type: in vivo, CD-1 female mice
Method in brief: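 Female CD-1 mice were given test compound i.v. at 50 or 100 mg/kg, or vehicle (10% PEG400 + 90% PBS), three times weekly for three weeks. Body weight was recorded 2–3 times per week. At the end, blood and major organs were taken for haematology, serum chemistry, organ coefficients and histology.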

[17] = molecular target: STAT2 (Homo sapiens, UniProt P52630); assay: Bio-Layer Interferometry binding, STAT2
Sequence of STAT2 (P52630 138-702): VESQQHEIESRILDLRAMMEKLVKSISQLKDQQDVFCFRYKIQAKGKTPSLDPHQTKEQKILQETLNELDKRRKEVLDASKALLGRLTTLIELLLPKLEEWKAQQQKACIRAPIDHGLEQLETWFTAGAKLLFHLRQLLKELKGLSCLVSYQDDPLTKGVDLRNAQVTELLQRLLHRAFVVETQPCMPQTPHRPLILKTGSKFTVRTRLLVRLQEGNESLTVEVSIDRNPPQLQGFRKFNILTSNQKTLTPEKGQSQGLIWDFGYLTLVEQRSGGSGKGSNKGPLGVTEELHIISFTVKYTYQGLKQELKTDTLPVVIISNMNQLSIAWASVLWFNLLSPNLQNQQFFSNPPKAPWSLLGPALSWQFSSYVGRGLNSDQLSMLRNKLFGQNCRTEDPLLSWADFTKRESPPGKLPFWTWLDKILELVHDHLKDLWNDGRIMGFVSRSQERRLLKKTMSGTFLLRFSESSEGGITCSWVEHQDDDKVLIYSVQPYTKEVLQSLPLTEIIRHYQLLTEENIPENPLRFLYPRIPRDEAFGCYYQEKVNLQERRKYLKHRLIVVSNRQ
Method in brief: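 Purified recombinant human STAT proteins were biotinylated, then direct binding of the test compound was measured by Bio-Layer Interferometry to give Kd.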

[18] = molecular target: monomeric and dimeric STAT3 protein (Homo sapiens, UniProt P40763); assay: Native electrophoresis and immunoblotting of STAT3 monomer/dimer; assay type: cell-based; conditions: MOLM-16, 1 μM, within 5 hr
Sequence of monomeric and dimeric STAT3 protein (P40763 whole entry): as the sequence (P40763 whole entry) above

[19] = molecular target: T1, STAT3; assay: Fluorescence polarization; assay type: binding
Method in brief: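 Competitive fluorescence polarisation assay. Recombinant STAT3 (25 nM) was premixed 5 min with 2.5 nM 5-FAM-labelled STAT3 SH2-domain ligand. The mix was added to serially diluted test compound and read after 1 hr at room temperature. Buffer: 50 mM NaCl, 10 mM HEPES pH 7.5, 1 mM EDTA, 0.01% Triton X-100, 2 mM DTT. IC50 came from nonlinear regression and was converted to Ki.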
Target sequence in this assay (P40763 127-688): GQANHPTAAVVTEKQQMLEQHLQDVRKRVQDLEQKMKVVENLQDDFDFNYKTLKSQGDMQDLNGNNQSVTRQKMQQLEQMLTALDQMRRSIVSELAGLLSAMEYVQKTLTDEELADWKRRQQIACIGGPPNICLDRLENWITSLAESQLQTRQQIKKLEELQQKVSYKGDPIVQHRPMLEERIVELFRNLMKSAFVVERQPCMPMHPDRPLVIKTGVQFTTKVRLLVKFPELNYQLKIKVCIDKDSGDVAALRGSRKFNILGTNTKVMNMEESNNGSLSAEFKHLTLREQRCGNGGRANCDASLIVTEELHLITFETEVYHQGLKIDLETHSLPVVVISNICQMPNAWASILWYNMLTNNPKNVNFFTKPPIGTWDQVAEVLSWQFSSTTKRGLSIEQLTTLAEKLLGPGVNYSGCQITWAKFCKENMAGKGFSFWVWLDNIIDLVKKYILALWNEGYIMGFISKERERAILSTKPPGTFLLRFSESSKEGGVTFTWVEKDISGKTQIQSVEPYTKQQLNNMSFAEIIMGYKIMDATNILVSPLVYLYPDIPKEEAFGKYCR

[20] = system: transcriptional activity of STAT3; assay: STAT3-luciferase reporter assay; assay type: cell-based, human; conditions: Homo sapiens, MOLM16, 24 h, read-out: IC50, transcriptional activity of STAT3
[21] = i.v. 50 and 100 mg/kg, three times a week for three weeks

## NC(=O)CC[C@H](NC(=O)[C@@H]1CC[C@@H]2CCN(C(=O)CCCCCC#Cc3cccc4c3CN(C3CCC(=O)NC3=O)C4=O)C[C@H](NC(=O)c3cc4cc(C(F)(F)P(=O)(O)O)ccc4[nH]3)C(=O)N21)C(=O)NC(c1ccccc1)c1ccccc1 (stereo partly drawn) [SD-36, ((2-(((5S,8S,10aR)-8-(((S)-5-amino-1-(benzhydrylamino)-1,5-dioxopentan-2-yl)carbamoyl)-3-(8-(2-(2,6-dioxopiperidin-3-yl)-1-oxoisoindolin-4-yl)oct-7-ynoyl)-6-oxodecahydropyrrolo[1,2-a][1,5]diazocin-5-yl)carbamoyl)-1H-indol-5-yl)difluoromethyl)phosphonic acid]
[1]; 4 days after a single dose
  STAT3 protein level in MOLM-16 tumors, of controls: < 50%
[1]; single dose, 6 hr
  depletion of STAT3 protein in MOLM-16 and SU-DHL-1 tumors: near-complete depletion
[1]; single dose, MOLM-16 and SU-DHL-1 tumors
  persistence of near-complete STAT3 depletion: > 24 h
[1]; single i.v. dose
  duration of reduced STAT3 protein level: > 4 days
[1]; single i.v. dose 25 mg/kg, 1 hr
  STAT3 protein depleted in MOLM-16 tumors: > 80%
[2]
  expression of a set of STAT3 target genes in tumors: significantly down-regulated
[3]
  apoptosis: strong apoptotic cell death
[4]; 50 mg/kg three times per week
  tumor growth: completely inhibited tumor growth
[4]; 100 mg/kg three times per week, tumor free until day 30
  tumor response: Complete tumor regression
[4]; 100 mg/kg twice a week for 3 weeks, day 29
  tumors with complete tumor regression: 5 out of 7
[5]; 50 mg/kg weekly
  tumor growth inhibited compared to the vehicle control: 50%
[5]; 100 mg/kg on day 1, 3 and 5 per week
  tumor response: complete tumor regression
[5]; 100 mg/kg weekly
  tumor response: rapid and complete tumor regression
[5]; 100 mg/kg weekly, after 2 doses, by day 12
  tumors completely regressed: 7 out of 7
[5]; 100 mg/kg weekly, day 122, >100 days after the last dosing
  mice with no tumor returning: 6 out of 7
[5]; 25 and 50 mg/kg on day 1, 3 and 5 per week
  tumor growth: effectively inhibited tumor growth
[5]; single dose 100 mg/kg, day 6
  tumor volume reduced: 80%
[6]; 9 AML cell lines
  AML cell lines with strong growth-inhibitory activity: 1 of 9
[6]; 9 lymphoma cell lines
  lymphoma cell lines with potent activity: 5 of 9
[7]
  genes down-regulated by ≥2-fold (p≤0.05): 701 genes
  genes up-regulated by ≥2-fold (p≤0.05): 726 genes
[8]
  expression of c-Myc: reduced
[9]
  proteome-wide selectivity: STAT3 was the only protein whose level was significantly decreased by ≥2-fold
[10]
  effect on other STAT proteins in tumors: no significant effect on other STAT proteins
[11]
  levels of IKZF1, IKZF3 and CK1α: very modest effect
  protein levels of GSPT1: not affected
[12]
  transcriptional activities of STAT1 or STAT5A/B: minimal effect
[13]
  STAT3 protein degradation in murine cells: efficiently degraded
[14]
  DNA binding activity of STAT3: abolishes
[15]
  effect on complex I and II activity: did not have a substantial effect
  mitochondrial STAT3: effectively depleted
[16]; 100 mg/kg, three times a week for three weeks
  numbers of neutrophils and platelets: slightly increased
[16]; data not shown
  creatinine, blood urea nitrogen, calcium, albumin and total blood protein: no significant effect
[16]; [21]
  counts of red or white blood cells, lymphocytes, monocytes or eosinophils: no significant changes
  systemic toxicity by body weight, organ coefficient and hematology: no obvious systemic toxicity
[16]; mouse, in vivo
  histology of mouse tissues: no significant effects
[16]; reversible one week after withdrawal
  body weight: moderate body weight gain
[17]
  Kd: ~5000 nM
[18]
  monomeric and dimeric STAT3 protein: completely depletes
[19]
  Ki: 11 nM
[20]
  IC50: 10 nM
